Where “and” joins values, the source holds several entries; their conditions need not be identical. Equal values may be shown once.
Tests used:
[1] = tested on: Fibroblast; test: Multiplex assay against human fibroblast; assay type: toxicity, cell-based
Procedure, shortened: (§1)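 Values for tubulin, mitochondrial-mass and membrane-permeability phenotypes are per cents of cells with healthy nuclei. These cells were identified by CellPathfinder machine-learning gating of live cells that had been stained at seeding with Hoechst33342, BioTracker Green Microtubule Cytoskeleton Dye, MitoTracker Red and Annexin V Alexa Fluor 680 and imaged on a CQ1 microscope at 37°C and 5% CO2 after compound addition. The gating first set Hoechst high-intensity objects apart from normal cells, then split normal cells into healthy, pyknosed or fragmented nuclei, and pyknosed cells into mitotic or apoptotic.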

[2] = tested on: HEK-293T; test: Multiplex assay against HEK293T; assay type: toxicity, cell-based; details: human; procedure, shortened: as §1
[3] = 12 h, 1 µM, compound concentration 1 uM
[4] = 12 h, 10 µM, compound concentration 10 uM
[5] = 24 h, 1 µM, compound concentration 1 uM
[6] = 24 h, 10 µM, compound concentration 10 uM
[7] = 48 h, 1 µM, compound concentration 1 uM
[8] = 48 h, 10 µM, compound concentration 10 uM

CCCN1CCC[C@@H]2Cc3n[nH]cc3C[C@H]21.Cl [QUINPIROLE HYDROCHLORIDE]
Population Apoptotic (%) [1, 3]: 45% and 52%
Population Fragmented Nuclei (%) [1, 3]: 14% and 22%
Population Healthy Nuclei (%) [1, 3]: 65% and 60%
Population Hoechst High Intensity Objects (%) [1, 3]: 2% and 6%
Population Membrane Permeable-Phenotype (%) [1, 3]: 0% and 7%
Population Mitochondria Different-Phenotype (%) [1, 3]: 3% and 6%
Population Mitotic Cells (%) [1, 3]: 54% and 47%
Population Normal (%) [1, 3]: 97% and 93%
Population Pyknosed Nuclei (%) [1, 3]: 20% and 17%
Population Tubulin-Different-Phenotype (%) [1, 3]: 17% and 50%
Total Cell Count [1, 3]: 156 and 139
Population Apoptotic (%) [1, 4]: 58% and 45%
Population Fragmented Nuclei (%) [1, 4]: 16% and 23%
Population Healthy Nuclei (%) [1, 4]: 68% and 59%
Population Hoechst High Intensity Objects (%) [1, 4]: 4% and 2%
Population Membrane Permeable-Phenotype (%) [1, 4]: 1% and 10%
Population Mitochondria Different-Phenotype (%) [1, 4]: 6%
Population Mitotic Cells (%) [1, 4]: 41% and 54%
Population Normal (%) [1, 4]: 95% and 97%
Population Pyknosed Nuclei (%) [1, 4]: 15% and 17%
Population Tubulin-Different-Phenotype (%) [1, 4]: 33% and 55%
Total Cell Count [1, 4]: 115 and 184
Population Apoptotic (%) [1, 5]: 52% and 34%
Population Fragmented Nuclei (%) [1, 5]: 21% and 28%
Population Healthy Nuclei (%) [1, 5]: 64% and 53%
Population Hoechst High Intensity Objects (%) [1, 5]: 1% and 2%
Population Membrane Permeable-Phenotype (%) [1, 5]: 0% and 1%
Population Mitochondria Different-Phenotype (%) [1, 5]: 2% and 7%
Population Mitotic Cells (%) [1, 5]: 47% and 65%
Population Normal (%) [1, 5]: 98%
Population Pyknosed Nuclei (%) [1, 5]: 13% and 17%
Total Cell Count [1, 5]: 172 and 150
Population Apoptotic (%) [1, 6]: 75% and 55%
Population Fragmented Nuclei (%) [1, 6]: 22% and 38%
Population Healthy Nuclei (%) [1, 6]: 67% and 51%
Population Hoechst High Intensity Objects (%) [1, 6]: 2% and 1%
Population Membrane Permeable-Phenotype (%) [1, 6]: 0% and 7%
Population Mitochondria Different-Phenotype (%) [1, 6]: 7% and 3%
Population Mitotic Cells (%) [1, 6]: 25% and 45%
Population Normal (%) [1, 6]: 97% and 98%
Population Pyknosed Nuclei (%) [1, 6]: 10% and 9%
Population Tubulin-Different-Phenotype (%) [1, 6]: 32% and 39%
Total Cell Count [1, 6]: 119 and 209
Population Apoptotic (%) [1, 7]: 68% and 38%
Population Fragmented Nuclei (%) [1, 7]: 23% and 37%
Population Healthy Nuclei (%) [1, 7]: 62% and 53%
Population Hoechst High Intensity Objects (%) [1, 7]: 3% and 1%
Population Membrane Permeable-Phenotype (%) [1, 7]: 0% and 8%
Population Mitochondria Different-Phenotype (%) [1, 7]: 3% and 4%
Population Mitotic Cells (%) [1, 7]: 32% and 61%
Population Normal (%) [1, 7]: 96% and 98%
Population Pyknosed Nuclei (%) [1, 7]: 14% and 8%
Population Tubulin-Different-Phenotype (%) [1, 7]: 21% and 42%
Total Cell Count [1, 7]: 175 and 157
Population Apoptotic (%) [1, 8]: 53% and 46%
Population Fragmented Nuclei (%) [1, 8]: 23% and 43%
Population Healthy Nuclei (%) [1, 8]: 65% and 48%
Population Hoechst High Intensity Objects (%) [1, 8]: 1% and 3%
Population Membrane Permeable-Phenotype (%) [1, 8]: 2%
Population Mitochondria Different-Phenotype (%) [1, 8]: 6% and 4%
Population Mitotic Cells (%) [1, 8]: 46% and 53%
Population Normal (%) [1, 8]: 98% and 96%
Population Pyknosed Nuclei (%) [1, 8]: 11% and 8%
Population Tubulin-Different-Phenotype (%) [1, 8]: 31% and 48%
Total Cell Count [1, 8]: 119 and 192
Population Apoptotic (%) [2, 3]: 32% and 63%
Population Fragmented Nuclei (%) [2, 3]: 6% and 4%
Population Healthy Nuclei (%) [2, 3]: 84% and 82%
Population Hoechst High Intensity Objects (%) [2, 3]: 6% and 3%
Population Membrane Permeable-Phenotype (%) [2, 3]: 0%
Population Mitochondria Different-Phenotype (%) [2, 3]: 37% and 67%
Population Mitotic Cells (%) [2, 3]: 67% and 36%
Population Normal (%) [2, 3]: 93% and 96%
Population Pyknosed Nuclei (%) [2, 3]: 9% and 12%
Population Tubulin-Different-Phenotype (%) [2, 3]: 22% and 26%
Total Cell Count [2, 3]: 447 and 294
Population Apoptotic (%) [2, 4]: 55% and 46%
Population Fragmented Nuclei (%) [2, 4]: 11% and 5%
Population Healthy Nuclei (%) [2, 4]: 72% and 78%
Population Hoechst High Intensity Objects (%) [2, 4]: 9% and 5%
Population Membrane Permeable-Phenotype (%) [2, 4]: 0%
Population Mitochondria Different-Phenotype (%) [2, 4]: 53% and 69%
Population Mitotic Cells (%) [2, 4]: 44% and 53%
Population Normal (%) [2, 4]: 90% and 94%
Population Pyknosed Nuclei (%) [2, 4]: 15% and 16%
Population Tubulin-Different-Phenotype (%) [2, 4]: 40% and 26%
Total Cell Count [2, 4]: 381 and 312
Population Apoptotic (%) [2, 5]: 30% and 29%
Population Fragmented Nuclei (%) [2, 5]: 12% and 8%
Population Healthy Nuclei (%) [2, 5]: 79% and 81%
Population Hoechst High Intensity Objects (%) [2, 5]: 3% and 2%
Population Membrane Permeable-Phenotype (%) [2, 5]: 0%
Population Mitochondria Different-Phenotype (%) [2, 5]: 17% and 37%
Population Mitotic Cells (%) [2, 5]: 70%
Population Normal (%) [2, 5]: 96% and 97%
Population Pyknosed Nuclei (%) [2, 5]: 8% and 9%
Population Tubulin-Different-Phenotype (%) [2, 5]: 14% and 16%
Total Cell Count [2, 5]: 600 and 390
